According to ChEMBL document CHEMBL3621122, “Synthesis of new indole-based bisphosphonates and evaluation of their chelating ability in PE/CA-PJ15 cells” (Eur J Med Chem, 2015):
Active and inactive are the calls of the source. The rule behind the calls is not given here.

Tests used:
[1] = Lipophilicity, log P of the compound; format: physicochemical; conditions: octanol/water
Homo sapiens [2] = organism: Homo sapiens; test: Metal chelating activity in human PE/CA-PJ15 cells assessed as decrease in extracellular Ca2+ concentration at 30 uM by FURA-2 AM probe-based spectrophotofluorometric analysis; format: functional, cell-based; design: scale not given: the % may be the effect or the level left
How it was run: (§1)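 Cell suspension was diluted into HBSS with 1 mM CaCl2 and lysed with 1% Triton X-100. Ca2+/Fura-2 fluorescence after lysis was set as 100%, and bisphosphonate (10–30 µM) was then added. The fluorescence drop was followed over time and read at 30 µM. Mean of 10 experiments ± SEM.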

Homo sapiens [3] = organism: Homo sapiens; test: Metal chelating activity in human PE/CA-PJ15 cells assessed as change in cytosolic Ca2+ concentration at 10 to 30 uM after 50 secs using Ca2+ containing medium by FURA-2 AM probe-based spectrophotofluorometric analysis; format: functional, cell-based
How it was run: (§2)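 Cultured PE/CA-PJ15 cells loaded with FURA-2 AM for 60 min at 37 °C in the dark. Cells resuspended in HBSS pH 7.4, either Ca2+-free (0.1 mM EGTA) or with 1 mM Ca2+. Bisphosphonate added to 10 µM, then a second addition 150 s later to 30 µM. Ratio fluorescence read at ex 340/380 nm, em 510 nm, converted to [Ca2+]c. Δ[Ca2+]c (nM) taken 50 s after addition; mean of 10 experiments ± SEM.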

Homo sapiens [4] = organism: Homo sapiens; test: Metal chelating activity in human PE/CA-PJ15 cells assessed as change in cytosolic Ca2+ concentration at 10 to 30 uM after 50 secs using Ca2+ free medium by FURA-2 AM probe-based spectrophotofluorometric analysis; format: functional, cell-based; how it was run: as §2
Liver microsome [5] = test: Drug metabolism in human liver microsomes assessed as radical of 3-allyl-1H-indole/3-methyl-1H-indole formation by measuring remaining compound level at 5 uM preincubated for 5 mins followed by NADPH addition measured after 30 mins by LC/MS analysis; format: ADME; conditions: 0.5 h
How it was run: (§3)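 Substrate at 5 µM final with human liver microsomes (0.5 mg protein/ml) in 100 mM potassium phosphate pH 7.4, preincubated 5 min at 37 °C with shaking; started with 1 mM NADPH. Stopped at 0 and 30 min with cold acetonitrile containing labetalol internal standard. Protein spun down; supernatant analysed by HPLC-MS/MS for parent remaining.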

Homo sapiens [6] = organism: Homo sapiens; test: Metal chelating activity in human PE/CA-PJ15 cells assessed as decrease in extracellular Ca2+ concentration by FURA-2 AM probe-based spectrophotofluorometric analysis; format: functional, cell-based; how it was run: as §1
Homo sapiens [7] = organism: Homo sapiens; test: Metal chelating activity in human PE/CA-PJ15 cells assessed as decrease in cytosolic Ca2+ concentration at 10 to 30 uM after 50 secs using Ca2+ free medium by FURA-2 AM probe-based spectrophotofluorometric analysis
Liver microsome [8] = test: Retention time of the compound in human liver microsomes at 5 uM preincubated for 5 mins followed by NADPH addition measured after 30 mins by LC/MS analysis; format: ADME; conditions: 0.5 h
How it was run: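 Microsomal incubation: 0.5 mg protein/ml, 5 µM substrate final, pH 7.4 phosphate, 5 min preincubation at 37 °C, 1 mM NADPH, quenched at 0 and 30 min with cold acetonitrile. Supernatant run by HPLC-MS/MS on a C18 column (100 × 2.1 mm, 40 °C). Mobile phases were water/0.1% formic acid and acetonitrile/0.1% formic acid at 0.3 mL/min, gradient from 0% B.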

Homo sapiens [9] = organism: Homo sapiens; test: Metal chelating activity in human PE/CA-PJ15 cells assessed as change in cytosolic Ca2+ concentration at 60 uM after 50 secs using Ca2+ free medium by FURA-2 AM probe-based spectrophotofluorometric analysis; format: functional, cell-based
Homo sapiens [10] = organism: Homo sapiens; test: Increase in cytosolic Ca2+ concentration in human PE/CA-PJ15 cells after 50 secs using Ca2+ containing medium by FURA-2 AM probe-based spectrophotofluorometric analysis; format: functional, cell-based; how it was run: as §2
Homo sapiens [11] = organism: Homo sapiens; test: Metal chelating activity in human PE/CA-PJ15 cells assessed as change in cytosolic Ca2+ concentration at 60 uM after 50 secs using Ca2+ containing medium by FURA-2 AM probe-based spectrophotofluorometric analysis; format: functional, cell-based
[12] = Drug level in presence of tetraethyl (3-(indol-3-yl)propane-1,1-diyl)bis(phosphonate); format: physicochemical; how it was run: as §3
Liver microsome [13] = test: Drug level in human liver microsomes treated with tetraethyl (3-(indol-3-yl)propane-1,1-diyl)bis(phosphonate) at 5 uM preincubated for 5 mins followed by NADPH addition measured after 30 mins by LC/MS analysis; format: ADME; conditions: 0.5 h
How it was run: (§4)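 Human liver microsomes (0.5 mg protein/ml) with substrate at 5 µM final in 100 mM potassium phosphate pH 7.4. Preincubated 5 min at 37 °C with shaking, then started with 1 mM NADPH. Stopped at 0 and 30 min with cold acetonitrile containing labetalol internal standard. Spun 12,000 g, 5 min, 4 °C; supernatant analysed by HPLC-MS/MS.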

Liver microsome [14] = test: Drug level in human liver microsomes treated with tetraethyl (3-(5-fluoroindol-3-yl)propane-1,1-diyl)bis(phosphonate) at 5 uM preincubated for 5 mins followed by NADPH addition measured after 30 mins by LC/MS analysis; format: ADME; conditions: 0.5 h; how it was run: as §4
Liver microsome [15] = test: Drug metabolism in human liver microsomes assessed as radical of 3-allyl-5-fluoro-1H-indole formation by measuring remaining compound level at 5 uM preincubated for 5 mins followed by NADPH addition measured after 30 mins by LC/MS analysis; format: ADME; conditions: 0.5 h; how it was run: as §3

In the case of `O=P(O)(O)C(Cl)(Cl)P(=O)(O)O` [CLODRONATE DISODIUM], the logP ([1]; read-out: logP) is reported as -2.4, the Activity (Homo sapiens [2]) is reported as -12% and the Activity (Homo sapiens [3]) is reported as “Active”. The Activity (Homo sapiens [4]) was “Active”.

With `NCCCC(O)(P(=O)(O)O)P(=O)(O)O` the Activity (Homo sapiens [2]) was -7%, the Activity (Homo sapiens [3]) was “Active” and the Activity (Homo sapiens [4]) was “Active”.

In the case of `CCOP(=O)(OCC)C(CCc1c[nH]c2ccccc12)P(=O)(OCC)OCC`, the Stability (Liver microsome [5]) is reported as 20%, the Activity (Homo sapiens [6]) is reported as “Dose-dependent effect” and the Activity (Homo sapiens [2]) is reported as -73%. For the same compound, the Activity (Homo sapiens [7]) was “Active”, the Activity (Homo sapiens [3]) was “Active” and the Retention_time (Liver microsome [8]) was 8.142 min. For the same compound, the Activity (Homo sapiens [4]) was “Active”.

With `CCOP(=O)(OCC)C(CCc1c[nH]c2ccc(C(F)(F)F)cc12)P(=O)(OCC)OCC` the Activity (Homo sapiens [2]) was -16.5%, the Activity (Homo sapiens [3]) was “Active” and the Activity (Homo sapiens [4]) was “Active”.

In the case of `CCOP(=O)(OCC)C(CCc1c[nH]c2ccncc12)P(=O)(OCC)OCC`, the Activity (Homo sapiens [2]) is reported as -6%, the Activity (Homo sapiens [7]) is reported as “inactive” and the Activity (Homo sapiens [9]) is reported as 36 nM. For the same compound, the Activity (Homo sapiens [10]) was “Dose-dependent effect”, the Activity (Homo sapiens [11]) was 67 nM and the Activity (Homo sapiens [4]) was “inactive”.

With `CCOP(=O)(OCC)C(CCc1c[nH]c2cc(F)ccc12)P(=O)(OCC)OCC` the Activity (Homo sapiens [2]) was -18%, the Activity (Homo sapiens [3]) was “Active” and the Activity (Homo sapiens [4]) was “Active”.

For `O=P(O)(O)C(CCc1c(C2Nc3ccccc3C2CCC(P(=O)(O)O)P(=O)(O)O)[nH]c2ccccc12)P(=O)(O)O` (stereo unspecified), the Drug metabolism [12] was “metabolite_detected”.

For `[CH2]c1c[nH]c2ccccc12`, the Drug metabolism (Liver microsome [13]) was “metabolite_detected” and the Retention_time (Liver microsome [8]) was 5.183 min.

`CC(O)(P(=O)(O)O)P(=O)(O)O` [ETIDRONATE DISODIUM] showed a logP ([1]; read-out: logP) of -3.8.

With `CCOP(=O)(OCC)C(CCc1c[nH]c2cc(C(F)(F)F)ccc12)P(=O)(OCC)OCC` the Activity (Homo sapiens [2]) was -5%, the Activity (Homo sapiens [3]) was “Active” and the Activity (Homo sapiens [4]) was “Active”.

Work on `NCCC(O)(P(=O)([O-])O)P(=O)([O-])O.[Na+].[Na+]` yielded a logP [1] of -4.7.

In the case of `[CH]=CCc1c[nH]c2ccc(F)cc12`, the Retention_time (Liver microsome [8]) is reported as 5.628 min and the Drug metabolism (Liver microsome [14]) is reported as “metabolite_detected”.

With `CCOP(=O)(OCC)C(CCc1c[nH]c2ccc(F)cc12)P(=O)(OCC)OCC` the Activity (Homo sapiens [2]) was -34%, the Activity (Homo sapiens [7]) was “Active” and the Activity (Homo sapiens [3]) was “Active”. The Stability (Liver microsome [15]) was 20%, the Retention_time (Liver microsome [8]) was 8.365 min and the Activity (Homo sapiens [4]) was “Active”.

With `O=P(O)(O)C(CCc1c[nH]c2ccccc12)P(=O)(O)O` the Drug metabolism [12] was “metabolite_detected”.

With `[CH]=CCc1c[nH]c2ccccc12` the Drug metabolism (Liver microsome [13]) was “metabolite_detected” and the Retention_time (Liver microsome [8]) was 6.829 min.

Compound `O=P([O-])(O)C(O)(Cc1cccnc1)P(=O)(O)O.[Na+]` [RISEDRONATE SODIUM] has a logP [1] of -3.6.
